Reference: ChEMBL document CHEMBL5724801, “EUbOPEN Chemogenomics Library - Multiplex” (2024)
Where “and” joins values, the source holds several entries; their conditions need not be identical. Identical values can stand only once.

Test system: Fibroblast
Assay: Multiplex assay against human fibroblast
Format: toxicity, cell-based
How it was run: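 On a CQ1 microscope at 37°C and 5% CO2, live cells were imaged after compound addition. They had been stained at seeding with Hoechst33342, BioTracker Green Microtubule Cytoskeleton Dye, MitoTracker Red and Annexin V Alexa Fluor 680. CellPathfinder machine-learning gating assigned cells to Hoechst high-intensity objects or normal cells, normal cells to healthy, pyknosed or fragmented nuclei, and pyknosed cells to mitotic or apoptotic. Tubulin, mitochondrial-mass and membrane-permeability phenotypes are per cents of healthy-nucleus cells.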

[1] = 12 h, 1 µM, compound concentration 1 uM
[2] = 12 h, 10 µM, compound concentration 10 uM
[3] = 24 h, 1 µM, compound concentration 1 uM
[4] = 24 h, 10 µM, compound concentration 10 uM
[5] = 48 h, 1 µM, compound concentration 1 uM
[6] = 48 h, 10 µM, compound concentration 10 uM

Cc1cc(C)cc(C(=O)NOCCCCCC(=O)NO)c1
Population Apoptotic (%) [1]: 12.9% and 17.65% | Population Fragmented Nuclei (%) [1]: 11.22% and 2.55% | Population Healthy Nuclei (%) [1]: 72.96% and 88.78% | Population Hoechst High Intensity Objects (%) [1]: 0% | Population Membrane Permeable-Phenotype (%) [1]: 5.59% and 1.15% | Population Mitochondria Different-Phenotype (%) [1]: 6.99% and 10.34% | Population Mitotic Cells (%) [1]: 87.1% and 82.35% | Population Normal (%) [1]: 100% | Population Pyknosed Nuclei (%) [1]: 15.82% and 8.67% | Population Tubulin-Different-Phenotype (%) [1]: 8.39% and 11.49% | Total Cell Count [1]: 196 | Population Apoptotic (%) [2]: 12% and 31.25% | Population Fragmented Nuclei (%) [2]: 15.5% and 6.05% | Population Healthy Nuclei (%) [2]: 72% and 86.51% | Population Hoechst High Intensity Objects (%) [2]: 0% | Population Membrane Permeable-Phenotype (%) [2]: 6.94% and 1.61% | Population Mitochondria Different-Phenotype (%) [2]: 5.56% and 6.45% | Population Mitotic Cells (%) [2]: 88% and 68.75% | Population Normal (%) [2]: 100% | Population Pyknosed Nuclei (%) [2]: 12.5% and 7.44% | Population Tubulin-Different-Phenotype (%) [2]: 9.03% and 6.45% | Total Cell Count [2]: 200 and 215 | Population Apoptotic (%) [3]: 13.33% and 23.08% | Population Fragmented Nuclei (%) [3]: 12.92% and 3.9% | Population Healthy Nuclei (%) [3]: 79.9% and 89.76% | Population Hoechst High Intensity Objects (%) [3]: 0% | Population Membrane Permeable-Phenotype (%) [3]: 4.79% and 2.17% | Population Mitochondria Different-Phenotype (%) [3]: 3.59% and 7.07% | Population Mitotic Cells (%) [3]: 86.67% and 76.92% | Population Normal (%) [3]: 100% | Population Pyknosed Nuclei (%) [3]: 7.18% and 6.34% | Population Tubulin-Different-Phenotype (%) [3]: 3.59% and 8.15% | Total Cell Count [3]: 209 and 205 | Population Apoptotic (%) [4]: 63.64% and 52.94% | Population Healthy Nuclei (%) [4]: 80.39% and 88.26% | Population Hoechst High Intensity Objects (%) [4]: 0% | Population Membrane Permeable-Phenotype (%) [4]: 3.66% and 0% | Population Mitochondria Different-Phenotype (%) [4]: 2.44% and 4.26% | Population Mitotic Cells (%) [4]: 36.36% and 47.06% | Population Normal (%) [4]: 100% | Population Pyknosed Nuclei (%) [4]: 5.39% and 7.98% | Population Tubulin-Different-Phenotype (%) [4]: 3.66% and 2.66% | Total Cell Count [4]: 204 and 213 | Population Apoptotic (%) [5]: 47.37% and 53.33% | Population Fragmented Nuclei (%) [5]: 8.06% and 10.87% | Population Healthy Nuclei (%) [5]: 82.94% and 82.61% | Population Hoechst High Intensity Objects (%) [5]: 0% | Population Membrane Permeable-Phenotype (%) [5]: 0.57% and 1.58% | Population Mitotic Cells (%) [5]: 52.63% and 46.67% | Population Normal (%) [5]: 100% | Population Pyknosed Nuclei (%) [5]: 9% and 6.52% | Population Tubulin-Different-Phenotype (%) [5]: 2.29% and 8.42% | Total Cell Count [5]: 211 and 230 | Population Apoptotic (%) [6]: 44.19% and 95.35% | Population Healthy Nuclei (%) [6]: 57.64% and 74.04% | Population Hoechst High Intensity Objects (%) [6]: 0% | Population Membrane Permeable-Phenotype (%) [6]: 1.71% and 10.39% | Population Normal (%) [6]: 100% | Population Pyknosed Nuclei (%) [6]: 21.18% and 20.67% | Population Tubulin-Different-Phenotype (%) [6]: 4.27% and 13.64% | Total Cell Count [6]: 203 and 208

Nc1nccc(-c2ccn3c(N)nccc23)n1
Population Apoptotic (%) [1]: 13.51% and 18.75% | Population Healthy Nuclei (%) [1]: 61.49% and 82.11% | Population Hoechst High Intensity Objects (%) [1]: 0% | Population Membrane Permeable-Phenotype (%) [1]: 5.05% and 4.47% | Population Mitochondria Different-Phenotype (%) [1]: 4.04% and 6.7% | Population Mitotic Cells (%) [1]: 86.49% and 81.25% | Population Normal (%) [1]: 100% | Population Pyknosed Nuclei (%) [1]: 22.98% and 14.68% | Population Tubulin-Different-Phenotype (%) [1]: 7.07% and 20.11% | Total Cell Count [1]: 161 and 218 | Population Apoptotic (%) [2]: 10.71% and 9.09% | Population Fragmented Nuclei (%) [2]: 8.62% and 3.03% | Population Healthy Nuclei (%) [2]: 75.29% and 82.68% | Population Hoechst High Intensity Objects (%) [2]: 0% | Population Membrane Permeable-Phenotype (%) [2]: 8.4% and 3.14% | Population Mitochondria Different-Phenotype (%) [2]: 6.87% and 7.33% | Population Mitotic Cells (%) [2]: 89.29% and 90.91% | Population Normal (%) [2]: 100% | Population Pyknosed Nuclei (%) [2]: 16.09% and 14.29% | Population Tubulin-Different-Phenotype (%) [2]: 9.16% and 16.75% | Total Cell Count [2]: 174 and 231 | Population Apoptotic (%) [3]: 15.56% and 14.81% | Population Fragmented Nuclei (%) [3]: 8.38% and 5.44% | Population Healthy Nuclei (%) [3]: 68.06% and 83.26% | Population Hoechst High Intensity Objects (%) [3]: 0% | Population Membrane Permeable-Phenotype (%) [3]: 0.77% and 2.51% | Population Mitochondria Different-Phenotype (%) [3]: 2.31% and 2.51% | Population Mitotic Cells (%) [3]: 84.44% and 85.19% | Population Normal (%) [3]: 100% | Population Pyknosed Nuclei (%) [3]: 23.56% and 11.3% | Population Tubulin-Different-Phenotype (%) [3]: 13.08% and 16.58% | Total Cell Count [3]: 191 and 239 | Population Apoptotic (%) [4]: 6.98% and 4.35% | Population Fragmented Nuclei (%) [4]: 9.95% and 3.5% | Population Healthy Nuclei (%) [4]: 69.67% and 87.55% | Population Hoechst High Intensity Objects (%) [4]: 0% | Population Membrane Permeable-Phenotype (%) [4]: 4.76% and 5.33% | Population Mitochondria Different-Phenotype (%) [4]: 5.44% and 2.22% | Population Mitotic Cells (%) [4]: 93.02% and 95.65% | Population Normal (%) [4]: 100% | Population Pyknosed Nuclei (%) [4]: 20.38% and 8.95% | Population Tubulin-Different-Phenotype (%) [4]: 16.33% and 21.33% | Total Cell Count [4]: 211 and 257 | Population Apoptotic (%) [5]: 22.73% and 26.09% | Population Fragmented Nuclei (%) [5]: 8.37% and 5.8% | Population Healthy Nuclei (%) [5]: 81.4% and 83.93% | Population Hoechst High Intensity Objects (%) [5]: 0% | Population Membrane Permeable-Phenotype (%) [5]: 1.14% and 3.72% | Population Mitochondria Different-Phenotype (%) [5]: 9.71% and 2.66% | Population Mitotic Cells (%) [5]: 77.27% and 73.91% | Population Normal (%) [5]: 100% | Population Pyknosed Nuclei (%) [5]: 10.23% and 10.27% | Total Cell Count [5]: 215 and 224 | Population Apoptotic (%) [6]: 23.53% and 19.05% | Population Fragmented Nuclei (%) [6]: 6.48% and 4.4% | Population Healthy Nuclei (%) [6]: 86.64% and 87.2% | Population Hoechst High Intensity Objects (%) [6]: 0% | Population Membrane Permeable-Phenotype (%) [6]: 1.87% and 1.83% | Population Mitotic Cells (%) [6]: 76.47% and 80.95% | Population Normal (%) [6]: 100% | Population Pyknosed Nuclei (%) [6]: 6.88% and 8.4% | Total Cell Count [6]: 247 and 250

COC[C@@H](CC(C)C)NC1=N/C(=C\c2ccc3ncsc3c2)C(=O)N1C
Population Apoptotic (%) [1]: 28.21% and 31.58% | Population Fragmented Nuclei (%) [1]: 27.8% and 24.34% | Population Healthy Nuclei (%) [1]: 58.12% and 69.41% | Population Hoechst High Intensity Objects (%) [1]: 0% | Population Membrane Permeable-Phenotype (%) [1]: 3.73% and 4.27% | Population Mitochondria Different-Phenotype (%) [1]: 9.94% and 6.64% | Population Mitotic Cells (%) [1]: 71.79% and 68.42% | Population Normal (%) [1]: 100% | Population Pyknosed Nuclei (%) [1]: 14.08% and 6.25% | Population Tubulin-Different-Phenotype (%) [1]: 13.66% and 33.18% | Total Cell Count [1]: 277 and 304 | Population Fragmented Nuclei (%) [2]: 75.02% and 85.21% | Population Healthy Nuclei (%) [2]: 17.78% and 11.87% | Population Hoechst High Intensity Objects (%) [2]: 13.82% and 16.56% | Population Membrane Permeable-Phenotype (%) [2]: 4.92% and 5.22% | Population Mitochondria Different-Phenotype (%) [2]: 5.46% and 4.48% | Population Mitotic Cells (%) [2]: 87.84% and 51.52% | Population Normal (%) [2]: 86.18% and 83.44% | Population Pyknosed Nuclei (%) [2]: 7.19% and 2.92% | Population Tubulin-Different-Phenotype (%) [2]: 16.94% and 38.81% | Total Cell Count [2]: 1194 and 1353 | Population Apoptotic (%) [3]: 32.26% and 29.41% | Population Fragmented Nuclei (%) [3]: 28.52% and 23.81% | Population Healthy Nuclei (%) [3]: 60.56% and 70.41% | Population Hoechst High Intensity Objects (%) [3]: 0% | Population Membrane Permeable-Phenotype (%) [3]: 1.16% and 4.83% | Population Mitochondria Different-Phenotype (%) [3]: 10.47% and 6.28% | Population Mitotic Cells (%) [3]: 67.74% and 70.59% | Population Normal (%) [3]: 100% | Population Pyknosed Nuclei (%) [3]: 10.92% and 5.78% | Population Tubulin-Different-Phenotype (%) [3]: 18.02% and 35.27% | Total Cell Count [3]: 284 and 294 | Population Apoptotic (%) [4]: 15.79% and 43.33% | Population Fragmented Nuclei (%) [4]: 73.6% and 85.59% | Population Healthy Nuclei (%) [4]: 21.08% and 11.79% | Population Hoechst High Intensity Objects (%) [4]: 7.03% and 15.44% | Population Membrane Permeable-Phenotype (%) [4]: 6.19% and 3.7% | Population Mitotic Cells (%) [4]: 84.21% and 56.67% | Population Normal (%) [4]: 92.97% and 84.56% | Population Pyknosed Nuclei (%) [4]: 5.32% and 2.62% | Population Tubulin-Different-Phenotype (%) [4]: 36.73% and 51.85% | Total Cell Count [4]: 1153 and 1354 | Population Apoptotic (%) [5]: 32.14% and 52.94% | Population Fragmented Nuclei (%) [5]: 34.66% and 16.78% | Population Healthy Nuclei (%) [5]: 57.39% and 77.27% | Population Hoechst High Intensity Objects (%) [5]: 0% | Population Membrane Permeable-Phenotype (%) [5]: 1.98% and 1.36% | Population Mitochondria Different-Phenotype (%) [5]: 7.43% and 5.43% | Population Mitotic Cells (%) [5]: 67.86% and 47.06% | Population Normal (%) [5]: 100% | Population Pyknosed Nuclei (%) [5]: 7.95% and 5.94% | Total Cell Count [5]: 352 and 286 | Population Apoptotic (%) [6]: 14.55% and 28.57% | Population Fragmented Nuclei (%) [6]: 76.66% and 86.7% | Population Healthy Nuclei (%) [6]: 18.12% and 11% | Population Hoechst High Intensity Objects (%) [6]: 20.81% and 19.66% | Population Membrane Permeable-Phenotype (%) [6]: 13.61% and 14.18% | Population Mitochondria Different-Phenotype (%) [6]: 1.57% and 10.45% | Population Mitotic Cells (%) [6]: 85.45% and 71.43% | Population Normal (%) [6]: 79.19% and 80.34% | Population Pyknosed Nuclei (%) [6]: 5.22% and 2.3% | Population Tubulin-Different-Phenotype (%) [6]: 27.75% and 50.75% | Total Cell Count [6]: 1331 and 1516
